Most compounds without a hit are left out; they make up all but 2% or so of the library.
RAD54 branch – inhibitors of human RAD54 branch migration, primary screen, biochemical, fluorescence, single point; inhibition, % at 10.4 µM; DNA repair and recombination protein RAD54-like (Homo sapiens), Q92698; 360,000 tested, 0.14% active; RAD54 Holliday junction branch migration, FAM/BHQ fluorescence;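 active = mean normalized replicate activity at least 40 and at least half of replicates scoring 40 or more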;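 note: 0% = median of neutral control wells and 100% = median of positive control wells; inhibitors cause a drop in the FAM fluorescence signal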
E-selectin induc – E-selectin induction in HUVECs, primary screen, imaging, HUVEC, immunofluorescence imaging, single point; 260,000 tested, 0.37% active; activation, % at 7.58 µM; normalized: neutral wells 0, TNF-alpha wells 100; P16581;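 active = mean E-selectin-positive cell signal at least 10% of the positive control, reached in at least 60% of replicates, without over 20% cell loss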
Target sequence (P16581 whole entry, looked up): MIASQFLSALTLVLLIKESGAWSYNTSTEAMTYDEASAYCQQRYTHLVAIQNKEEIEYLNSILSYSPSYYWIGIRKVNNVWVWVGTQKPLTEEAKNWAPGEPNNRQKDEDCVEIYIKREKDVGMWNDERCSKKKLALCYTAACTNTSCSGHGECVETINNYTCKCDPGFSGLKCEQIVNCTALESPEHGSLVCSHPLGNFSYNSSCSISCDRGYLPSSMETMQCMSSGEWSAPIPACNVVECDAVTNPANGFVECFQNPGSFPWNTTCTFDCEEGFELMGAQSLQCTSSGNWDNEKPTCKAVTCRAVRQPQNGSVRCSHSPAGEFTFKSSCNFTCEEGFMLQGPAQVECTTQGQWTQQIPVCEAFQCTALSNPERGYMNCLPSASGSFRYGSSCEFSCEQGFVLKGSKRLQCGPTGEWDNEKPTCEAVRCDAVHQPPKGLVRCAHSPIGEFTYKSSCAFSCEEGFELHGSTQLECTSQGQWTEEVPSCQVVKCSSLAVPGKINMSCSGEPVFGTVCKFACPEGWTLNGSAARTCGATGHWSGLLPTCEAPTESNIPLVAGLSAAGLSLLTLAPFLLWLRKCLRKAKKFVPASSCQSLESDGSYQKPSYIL
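Read-out basis: % PE-positive cells; Test system: HUVEC primary endothelial cells; Technique: immunofluorescence imaging; Dosing: single-point compound dose.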
PglD DTNB – C. jejuni PglD acetyltransferase inhibitors, primary screen, biochemical, DTNB colorimetric, single point | 360,000 tested, 0.098% active | UDP-N-acetylbacillosamine N-acetyltransferase PglD (Campylobacter jejuni) | inhibition, % at 12.5 µM | purified PglD enzyme, DTNB colorimetric CoA detection; in the data active = inhibition above about 16%, passing the limit was not always enough
Xi reactivation – activators of inactive X chromosome reactivation, primary screen, imaging, XiGFP fibroblasts, GFP high-content imaging, set 2 | XiGFP mouse fibroblasts, % GFP-positive cells imaging, 3 d; cells co-treated with 5-aza-dC sensitizer; scaled so ellipticine positive control = 100% | activation, % at 7.58 µM | 360,000 tested, 0.055% active;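 active = mean normalized replicate activation at least 10% and every replicate at or above 10%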;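 note: 0% = median of on-plate neutral control wells and 100% = ellipticine 6 µM median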
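Material: XiGFP fibroblasts, SV40-immortalized. Buffer or medium: DMEM plus 5-aza-dC sensitizer. Compound: single concentration per compound, delivered by pin transfer. Times: 3 days compound exposure. Controls: ellipticine 6 µM.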
RAD52 inh – RAD52 DNA annealing inhibitors, primary screen, biochemical, FRET, single point, set 2 | DNA repair protein RAD52 homolog (Homo sapiens), P43351 | recombinant RAD52 DNA annealing, FRET fluorescence | inhibition, % at 18.7 µM | 360,000 tested, 0.46% active | AID 651710, 2012;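 active = every replicate showing at least 50% inhibition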
rRNA inh HTS – reduced GFP signal of wild-type E. coli, primary screen, bacterial rRNA inhibitor project, GFP/RFP fluorescence, OD600, single point. 350,000 tested, 1.6% active. AID 720706, 2013. E. coli WT GFP vs humanized-ribosome RFP mutants, 24 h; stronger effect = lower value; DMSO median 0, no signal -100. GFP signal change (wild-type ribosome), % (test concentration not listed);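 active = significant combined selectivity score with lowered wild-type GFP, culture density cut under 30%, mutant RFP and density less affected; inactive = any of these conditions unmet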
An asterisk follows results filed as active; x = no result shown; ! = not confirmed by another sample.

SMILES	RAD54 branch	E-selectin induc	PglD DTNB	Xi reactivation	RAD52 inh	rRNA inh HTS
C[C@H]1CCCCO[C@H](CN(C)Cc2ccccc2)[C@@H](C)CN([C@@H](C)CO)C(=O)c2cc(NS(=O)(=O)c3cccs3)ccc2O1	4	x	7	0	21	-3
Cc1noc(C)c1NC(=O)N(C)C[C@@H]1Oc2c(NC(=O)Nc3ccc4c(c3)OCO4)cccc2C(=O)N([C@@H](C)CO)C[C@@H]1C	9	0	0	0	7	2
C/C=C/c1ccc([C@H]2[C@H]3CN(C(=O)Nc4ccccc4F)CCCCN3[C@H]2CO)cc1	-3	0	2	0	-5	0
Cc1noc(NS(=O)(=O)c2ccc(NC(=O)c3ccc(OC(C)C)cc3)cc2)c1C	x	x	x	0	-1	-31*
CCCCn1nc(C(=O)NCC2COc3ccccc3O2)c2ccccc2c1=O (stereo unspecified)	-2	0	-2	5	-15	-36*
Cc1cc(N/N=C/c2ccc([N+](=O)[O-])o2)nc2ccccc12	x	1	x	43*	-16	-19
CCCCC1C(=O)N(c2ccccc2)N(c2ccc(O)cc2)C1=O (stereo unspecified)	4	152*	1	3	-7	x
Cc1noc(C)c1S(=O)(=O)N(C)C[C@@H]1Oc2ccc(NC(=O)c3ccncc3)cc2CC(=O)N([C@@H](C)CO)C[C@@H]1C	3	0	-4	0	-9	4
COc1ccc2c3c(n(C)c2c1)[C@H](CO)N(CC1CCCC1)CC31CCN(C(C)=O)CC1	x	0	x	0	-185	6
COc1ccccc1C(=O)Nc1c(C(=O)N(CCN(C)C)Cc2ccco2)oc2ccccc12	3	x	15	1	-5	-40*
Cc1cc(=O)oc2c3c(cc(OCC(=O)NC(Cc4ccc(Cl)cc4)C(=O)O)c12)OC(C)(C)CC3 (stereo unspecified)	-5	x	-2	x	-6	-38*
C[C@@H]1CN([C@@H](C)CO)C(=O)Cc2cc(NC(=O)Nc3ccc(F)cc3)ccc2O[C@@H]1CN(C)Cc1ccncc1	-4	127*	5	0	14	-6
COc1ccccc1NC(=O)N1CC[C@H]2[C@@H]1c1cc(-c3ccccc3)ccc1N(C)[C@H]2CO	17	0	-2	0	58*	-5
CN=c1scc(-c2ccc(F)cc2)n1/N=C/c1ccc(O)c(O)c1	x	x	x	1	0	-41*
C[C@@H]1CN([C@@H](C)CO)C(=O)Cc2cc(NC(=O)Nc3ccc(F)cc3)ccc2O[C@@H]1CN(C)S(=O)(=O)c1cn(C)cn1	x	73*	x	0	x	2
Cc1ccc(S(=O)(=O)N2[C@@H]3CNC[C@H]2C3c2ccc(-c3ccc(C#N)cc3)cc2)cc1 (stereo partly specified)	x	0	x	0	55*	-21
COc1ccccc1S(=O)(=O)N(C)C[C@H]1Oc2cc(Br)ccc2S(=O)(=O)N([C@H](C)CO)C[C@H]1C	6	3	-1	0	-4	-34*!
C[C@@H]1CN([C@H](C)CO)C(=O)c2cccc(NS(C)(=O)=O)c2O[C@H]1CN(C)Cc1ccncc1	2	125*	1	0	-11	2
COc1ccc(C=NNC(=O)c2ccccc2NS(=O)(=O)c2cccs2)cc1O	-2	4	1	0	-8	-26*
Cc1cc(Nc2ccc3c(c2)OCCO3)c2ccccc2n1	x	x	x	0	4	8
COc1ccc(NC(=O)N(C)C[C@H]2Oc3ccc(N(C)C)cc3CC(=O)N([C@H](C)CO)C[C@@H]2C)cc1	4	327*	-4	0	-9	-3
COc1ccc(CCn2ccc(O)c(Cc3ccc(Cl)cc3)c2=O)cc1OC	-3	-3	-15	0	-8	-29*
C[C@@H]1CN([C@@H](C)CO)C(=O)c2cccc(NS(=O)(=O)c3cccs3)c2O[C@@H]1CN(C)C(=O)Nc1ccccc1	x	3	x	-1	x	-4
COC(=O)C1=C(C)NC2=C(C(=O)CCC2)C1c1ccc(-c2ccsc2C(=O)OC)o1 (stereo unspecified)	x	x	x	0	-18	-24*
CCN1CCN(c2ccc(S(=O)(=O)N3CCCCC3)cc2NC(=O)/C=C/c2cccc(OC)c2OC)CC1	-4	0	-1	0	5	-20*
SMILES	RAD54 branch	E-selectin induc	PglD DTNB	Xi reactivation	RAD52 inh	rRNA inh HTS
O=C(Nc1ccc(F)cc1)N1CC(=O)N2[C@H](CO)[C@H](c3ccc(C#CC4CC4)cc3)[C@H]2C1	x	0	x	0	0	-1
O=C(C[C@H]1CC[C@@H](NC(=O)Nc2ccccc2F)[C@@H](CO)O1)NCc1ccccc1	9	0	1	0	3	-4
CO[C@H]1CN(C)C(=O)c2ccc(NC(C)=O)cc2OC[C@H](C)N(Cc2cccnc2)C[C@H]1C	x	0	x	0	x	0
O=C(C(=NNc1ccccc1)c1ccccc1)c1ccccc1	2	0	-6	0	-8	-9
COc1ccc(NC(=O)N(C)C[C@@H]2Oc3ccc(NC(=O)CCC(F)(F)F)cc3CC(=O)N([C@H](C)CO)C[C@@H]2C)cc1	-2	0	2	0	-7	4
Cc1ccc(/C=C2\SC(=S)N(CCCC(=O)N3CCOCC3)C2=O)cc1	8	0	-17	0	2	-26*
CCCC(=O)Nc1ccc2c(c1)C(=O)N(C)[C@@H]1CC[C@H](CC(=O)NCC3CCCCC3)O[C@@H]1CO2	-1	0	-1	0	-3	-4
C[C@H]1CCCCO[C@@H](CN(C)Cc2ccccc2)[C@@H](C)CN([C@@H](C)CO)C(=O)c2cc(NC(=O)Nc3ccc(F)cc3)ccc2O1	-2	1	0	0	42	-10
C[C@@H]1CN([C@H](C)CO)S(=O)(=O)c2ccc(C#CC3CCCC3)cc2O[C@@H]1CN(C)C(=O)C1CC1	-1	1	6	-1	10	-8
Cc1nc2sc(C(c3ccco3)N3CCN(c4cccc(Cl)c4)CC3)c(O)n2n1 (stereo unspecified)	3	x	5	x	-19	-39*
CNC[C@H]1Oc2c(NC(=O)c3cc(C)nn3C)cccc2C(=O)N([C@H](C)CO)C[C@H]1C	5	x	-3	-1	-13	6
CC(C)NC(=O)N(C)C[C@H]1OCCCC[C@@H](C)Oc2ccc(NS(=O)(=O)c3cccs3)cc2C(=O)N([C@H](C)CO)C[C@@H]1C	-7	x	2	1	3	2
O=C(C[C@@H]1C[C@@H]2c3cc(NC(=O)C4CCC4)ccc3O[C@@H]2[C@@H](CO)O1)NCCc1ccccc1	-2	0	2	0	0	-2
Cc1ccc(C2CC(=O)Oc3cc(C)cc(C)c32)cc1 (stereo unspecified)	6	-6	-2	0	-11	-47
COCC(=O)Nc1ccc2c(c1)OC[C@H](C)N(C(=O)c1ccccc1)C[C@H](C)[C@H](OC)CN(C)C2=O	0	0	0	0	6	-1
